UCH37 inh – blocks the human deubiquitinase UCH37 | Q9Y5K5 | purified proteasome/UCH37, Ub-AMC cleavage fluorescence | inhibition, % (test concentration not listed) | hit rate 0.33% among 330,000;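 active = mean inhibition over replicate wells above about 20%, limit read from the data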;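 note: 0% = compound-free wells with enzyme and 100% = wells lacking proteasome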
Target sequence (Q9Y5K5 whole entry, looked up): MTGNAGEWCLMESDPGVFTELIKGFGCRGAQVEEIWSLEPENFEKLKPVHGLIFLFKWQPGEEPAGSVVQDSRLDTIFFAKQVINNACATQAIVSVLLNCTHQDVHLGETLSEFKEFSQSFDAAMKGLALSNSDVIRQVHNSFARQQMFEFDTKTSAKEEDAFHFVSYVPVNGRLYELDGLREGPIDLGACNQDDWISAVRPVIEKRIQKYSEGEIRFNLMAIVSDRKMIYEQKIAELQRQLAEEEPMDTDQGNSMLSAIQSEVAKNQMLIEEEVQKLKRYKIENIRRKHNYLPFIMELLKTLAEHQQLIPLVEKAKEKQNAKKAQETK
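assay system = human UCH37 enzyme supplied as purified proteasome complex | amount = proteasome at 0.15 nM in the dispensed enzyme solution | schedule = 30 min compound-proteasome preincubation then 25 min substrate reaction, room temperature | measured by = fluorescence, ex 355 nm, em 460 nm | benchmarks = no-proteasome wells (full inhibition) and compound-free wells (no inhibition)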
aDG glyco up – increases alpha dystroglycan glycosylation. Pro5-aDG cells, alpha-DG glycosylation AlphaScreen (IIH6); 0% Pro5, 100% B10-LARGE cell signal. activation, % at 10 µM. hit rate 0.22% among 360,000. AID 624168;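 active = activation of at least 8% versus controls, or a plate z-score of at least 8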;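 note: Pro5 are CHO cells carrying HIG-tagged alpha-DG that lacks glycosylation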
Vif imaging – HIV Vif inhibition; hit rate 0.35% among 340,000; HEK293T cells, Vif self-association by quenched fluorescence, imaging, 24 h; inhibition, % at 7.49 µM; in the data active = inhibition above about 50%, passing the limit was not always enough
N-glyco inh – N-linked glycosylation inhibition; D54 ERlucT glycosylation luciferase reporter, 24 h; percent of 100 nM tunicamycin response; reporter increase, % at 12.5 µM; hit rate 0.23% among 360,000;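 active = mean luciferase reporter signal, scaled so untreated is 0 and the glycosylation-blocking control 100, at or above a set limit in every replicate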;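 note: luciferase carries N-glycosylation sites so blocking glycosylation raises the light; 0% = median of neutral control wells and 100% = median of 100 nM tunicamycin wells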
MsrA inh – inhibitors of bovine MsrA; hit rate 0.75% among 360,000; purified bovine MsrA, absorbance read-out; inhibition, % at 15.5 µM; AID 651718;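 note: 0% = vehicle wells with enzyme and 100% = reference inhibitor wells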
MsrA act – activators of bovine methionine sulfoxide reductase A; purified bovine MsrA, absorbance read-out; activation, % at 10.6 µM; hit rate 0.3% among 360,000; in the data active = activation above about 7.5%;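 note: 0% = vehicle and 100% = reference activator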
MsrA conf – confirmation of bovine MsrA inhibitors; shares compounds with MsrA inh; inhibition, % at 15.5 µM; hit rate 41% among 2,300; purified bovine MsrA, absorbance read-out; AID 651822;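 note: coupled to thioredoxin reductase with NADPH and selenocystamine and DMSO as substrate; 0% = vehicle only and 100% = full effect of reference inhibitor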
The depositor's hits bear a star; i = inactive; / = no result given. Only some compounds are listed: those with a hit (about 1.9% of all), similar ones and a draw of the others. Cut-off read from the data, not from the text of the source, unless noted: active = inhibition above about 4.5%; inactive = the rest.

SMILES	UCH37 inh	aDG glyco up	Vif imaging	N-glyco inh	MsrA inh	MsrA act	MsrA conf
COc1ccc(/C=C/C(=O)Nc2cc(=O)n(C)c(=O)n2C)cc1	-2.1	0.2	10.4	0.1	5.0*	-13.8	3.9
CN1CCN(CC(=O)Nc2nc(-c3c[nH]c4ccccc34)cs2)CC1	4.7	0.1	-7.1	2.6	0.4	-3.2	/
CC(=O)NN1C(=O)c2ccccc2NC1c1ccc(N(C)C)cc1 (configuration not stated)	-1.2	-0.1	-10.9	4.6	6.3*	-7.4	1.3
COc1ccc(C(=O)N(CN2CCCC2=O)c2nccs2)cc1OC	6.4	-0.1	7.2	4.5	7.5*	-14.7	5.1*
COc1ccc(C(=O)Nc2ccccc2C(=O)NN=Cc2ccc(O)c(OC)c2)cc1	-6.5	/	/	/	/	/	/
C/C(=N\Nc1ccc(S(N)(=O)=O)cc1[N+](=O)[O-])c1ccc2c(c1)OCO2	/	0.1	-4.5	2.3	20.6*	-3.1	15.3*
CN(C)c1ccc(/C=N/NC(=O)c2cccc(N3CCCC3=O)c2)cc1	/	0.7	-1.8	1.6	7.2*	-5.1	7.0*
Cc1cc(-c2onc(C)c2C(=O)NN=Cc2ccccc2)no1	5.4	/	/	/	/	/	/
Cc1nc2scc(-c3cccs3)c2c(=O)n1-n1cccc1	-0.2	0.3	-20.3	0.9	15.2*	1.1	10.5*
O=[N+]([O-])c1ccc(-c2nc3ccc([N+](=O)[O-])cc3[nH]2)cc1	6.7	0.6	4.2	-3.3	0.8	-8.2	/
COc1cc(C=NNC(=O)c2c(-c3c(Cl)cccc3Cl)noc2C)ccc1OCC(N)=O	3.6	/	/	/	/	/	/
COc1cc(C=NNC(=O)/C(=C\c2ccc3c(c2)OCO3)NC(=O)c2ccccc2)ccc1O	-18.5	/	/	/	/	/	/
N#Cc1c(N=Cc2ccc(-c3ccc(C(=O)O)c(Cl)c3)o2)sc2c1CCCC2	15.1	/	/	/	/	/	/
COc1ccc(Nc2nc3ccccc3nc2NS(=O)(=O)c2cccs2)cc1	-5.6	0.1	-17.8	0.8	0.0	1.7	/
COc1cc2ccc3c(CCN(C)C)cc(OC)c(OC)c3c2cc1OC	-4.6	-0.1	3.9	-2.2	0.7	-5.2	/
COc1ccccc1N1CCN(C(=O)C(F)F)CC1	0.9	0.0	6.3	3.4	-1.7	0.2	/
CC(SC(C)C(=O)NN=Cc1c[nH]c2ccccc12)C(=O)NN=Cc1c[nH]c2ccccc12 (configuration not stated)	6.2	-0.1	-13.0	1.6	5.0*	-2.0	0.9
COc1cc(/C=N/N=C/c2cc(OC)c(O)c(OC)c2)cc(OC)c1O	/	-0.1	0.3	0.0	6.0*	-11.1	5.8*
O=C(CN1C(=O)S/C(=C\c2cccs2)C1=O)Nc1ccc(O)cc1C(=O)O	14.3	0.1	-6.5	2.6	5.1*	-12.3	4.1
COc1ccc(/C=C/C(=O)Nc2c(C(=O)O)[nH]c3ccccc23)cc1OC	15.8	-0.1	9.1	1.6	5.6*	-8.2	3.1
Nc1ccc(-c2nc3ccc(N)cc3o2)cc1	i	0.0	-5.5	-0.4	4.8*	-2.0	5.4*
Cc1occc1C(=O)NN=Cc1ccc(OCc2ccccc2)cc1	3.7	/	/	/	/	/	/
CCc1cc(=O)oc2c(C)c(O)c(CN3CCCCC3)cc12	i	0.0	-2.4	0.0	5.4*	0.3	2.8
O=c1oc2ccccc2c2c1cnc1ccccc12	-6.6	-0.2	1.1	2.2	15.7*	-1.9	15.0*
COc1ccc(OC)c(C2(O)CSC(=Nc3cccnc3)N2Cc2ccco2)c1 (configuration not stated)	-1.1	0.1	11.4	-2.1	1.3	-0.9	/
SMILES	UCH37 inh	aDG glyco up	Vif imaging	N-glyco inh	MsrA inh	MsrA act	MsrA conf
C(=C\c1ccccc1)/C=N/Nc1nncc(-c2ccccc2)n1	/	/	/	/	42.5*	/	1.1
O=C(NCCCn1ccnc1)C(=O)NCC(c1ccco1)N1CCN(c2ccccc2)CC1 (configuration not stated)	1.8	0.0	-1.4	-0.4	-1.6	-6.4	/
Cc1ccc(/C=C2\C(=N)N3N=C(CC(=O)N4CCOCC4)SC3=NC2=O)o1	18.2	0.1	-4.2	-0.5	5.2*	-4.1	4.2
O=c1cc(Nc2ccc3c(c2)OCCO3)[nH]c(=O)n1C1CCCCC1	0.6	-0.3	2.0	20.1	-0.4	-2.9	/
C(=N\Nc1nc2ccccc2[nH]1)/c1ccncc1	/	-0.3	-2.6	-5.3	5.0*	-3.6	2.5
COc1ccccc1S(=O)(=O)N(C)C[C@H]1Oc2cc(Br)ccc2S(=O)(=O)N([C@H](C)CO)C[C@H]1C	/	/	/	/	5.6*	/	0.5
C/C=C/c1ccc(OCCCNC)c(OC)c1	3.6	1.0	2.3	-0.7	-0.3	-0.8	/
O=C(NN=Cc1c[nH]c2ccccc12)c1cc(-c2ccc3ccccc3c2)n[nH]1	-30.7	/	/	/	/	/	/
Cc1cc(C)c(NC(=O)COC(=O)c2cccc3c2C(=O)c2ccccc2C3=O)c(C)c1	3.8	1.0	-4.0	1.5	0.9	5.6	/
O=C(NCC1CCCO1)C1CCN(C2CCN(CCCC3CCCC3)CC2)CC1 (configuration not stated)	1.1	1.0	1.0	0.2	0.1	-13.6	/
CN1CCN(N=C2C(=O)Nc3ccc([N+](=O)[O-])cc32)CC1	12.4	/	/	/	/	/	/
Cc1ccccc1-n1ncc2c([N+](=O)[O-])cc([N+](=O)[O-])cc21	/	2.6	14.8	-0.5	5.6*	1.1	2.8
COc1nc(NCCN2CCOCC2)nc(Nc2ccc([N+](=O)[O-])cc2)n1	10.1	-0.1	-5.4	0.7	4.8*	-12.7	3.0
Nc1n[nH]c(N)c1N=Nc1ccc(F)cc1	11.3	-0.1	2.8	-0.3	3.1	-1.6	/
Cc1ncc(CO)c(CNc2ccc(-c3nc4ccccc4[nH]3)cc2)c1O	-31.7	-0.1	-10.8	-10.0	6.4*	-5.5	5.2*
COc1cc(/C=C/C(=O)OC(C)C(=O)Nc2c(C)n(C)n(-c3ccccc3)c2=O)ccc1O (configuration not stated)	-24.8	0.2	7.0	2.1	5.9*	-6.8	3.1
O=[N+]([O-])c1cccc(/C=N/n2c(C3CCCCC3)n[nH]c2=S)c1	/	0.5	0.3	-0.1	5.0*	-0.2	12.6*
CCOC(=O)CC(=O)CSc1nc2c(sc(=S)n2-c2ccccc2)c(=O)[nH]1	8.1	-0.1	-6.3	0.0	6.0*	-4.9	2.5
CC(=O)NN=c1sc2ccccc2n1C	2.0	/	/	/	/	/	/
ON=Cc1cc(Cl)ccc1OCc1ccccc1Cl	3.6	/	/	/	/	/	/
Cc1c(NC(=S)N/N=C/c2ccc(N(C)C)cc2)c(=O)n(-c2ccccc2)n1C	/	-0.2	-0.1	1.0	5.0*	-5.7	4.6*
COc1cccc(C=NNC(=O)CNC(=O)c2cccs2)c1O	-0.9	/	/	/	/	/	/
O=C1CC(c2ccc(O)cc2)Oc2cc(O)ccc21 (configuration not stated)	0.6	0.0	-6.5	-0.2	2.6	-10.1	/
